By pIC50 is commonly meant the IC50 on a negative log10 scale, so that one unit is a factor of ten.

pIC50: −log10 of the molar value. Values after ≈ are worked out from the molar mass of the structure shown.

The record followed here is ChEMBL document CHEMBL1649438, “Activities of ceftobiprole and other cephalosporins against extracellular and intracellular (THP-1 macrophages and keratinocytes) forms of methicillin-susceptible and methicillin-resistant Staphylococcus aureus” (Antimicrob Agents Chemother, 2009).

In assay [1] the test system is Staphylococcus aureus. The assay can be described thus: Antimicrobial activity against hospital-acquired methicillin-resistant Staphylococcus aureus […] infected in human THP-1 cells assessed as change in bacterial count after 24 hrs. The class given is functional, organism-based. The conditions noted are these: THP-1, 24 h. Put shortly: (§1)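 THP-1 macrophages infected as described previously, with a postphagocytosis inoculum of 1.5 × 10⁶ to 3.0 × 10⁶ CFU/mg cell protein. Cells were exposed 24 h to increasing extracellular antibiotic concentrations. Response is the change in log10 CFU/mg protein from the inoculum (n = 3), fitted to a Hill function. E0 and Emax were extrapolated to infinitely low and high concentrations. EC50 and static concentration (graphical interpolation) are expressed as multiples of the broth MIC at pH 5.5 or 7.4.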

The test system of assay [2] is Staphylococcus aureus. The assay can be described thus: Antimicrobial activity against Panton-valentine leucocidin-positive community-acquired methicillin-resistant Staphylococcus aureus NRS192 infected in human THP-1 cells assessed as bacterial count per mg of cell protein at high extracellular compound concentration after 24 hrs at pH 5.5. The class given is functional. Put shortly: (§2)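 THP-1 human macrophages infected with S. aureus (postphagocytosis inoculum 1.5 × 10^6 to 3.0 × 10^6 CFU/mg cell protein), then incubated 24 h with increasing extracellular antibiotic concentrations. Change in log10 CFU/mg cell protein from the postphagocytosis inoculum, n = 3. Hill function fitted on log-transformed data. Low-concentration value (E0) and high-concentration value (Emax) are extrapolated. Where a pH is given, concentrations are expressed as multiples of the broth MIC at that pH.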

The subject of assay [3] is Staphylococcus aureus. The assay can be described thus: Antimicrobial activity against methicillin-susceptible Staphylococcus aureus ATCC 11632 infected in human THP-1 cells assessed as bacterial count per mg of cell protein at high extracellular compound concentration after 24 hrs at pH 7.4. In kind it is functional. Put shortly:
(§3)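 Human THP-1 macrophage-like cells were infected with S. aureus to a postphagocytosis inoculum of 1.5 × 10^6 to 3.0 × 10^6 CFU/mg cell protein. Cells were then exposed 24 h to increasing extracellular antibiotic concentrations. Response was the log10 CFU change per mg protein from the postphagocytosis inoculum, n = 3. A Hill function was fitted on log-transformed axes. E0 and Emax were extrapolated to infinitely low and high concentrations. Cs was read by graphical interpolation. Concentrations were expressed as multiples of the broth MIC at pH 5.5 or pH 7.4.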

The subject of assay [4] is Staphylococcus aureus. The assay can be described thus: Antimicrobial activity against Panton-valentine leucocidin-positive community-acquired methicillin-resistant Staphylococcus aureus NRS192 infected in human THP-1 cells assessed as bacterial count per mg of cell protein at low extracellular compound concentration after 24 hrs. In kind it is functional. A digest of the protocol:
as §2

Assay [5] has as its system Staphylococcus aureus. Nature of the assay: Antimicrobial activity against hospital-acquired methicillin-resistant Staphylococcus aureus ATCC 33592 infected in human THP-1 cells assessed as change in bacterial count after 24 hrs. The class given is functional, organism-based. Conditions: ATCC 33592, THP-1, 24 h. Put shortly: as §1
Assay [6] concerns Staphylococcus aureus. The assay can be described thus: Antimicrobial activity against methicillin-susceptible Staphylococcus aureus ATCC 11632 infected in human THP-1 cells assessed as bacterial count per mg of cell protein at high extracellular compound concentration after 24 hrs at pH 5.5. In kind it is functional. Put shortly:
as §3

The test system of assay [7] is Staphylococcus aureus. Nature of the assay: Antimicrobial activity against hospital-acquired vancomycin-intermediate Staphylococcus aureus NRS126 infected in human THP-1 cells assessed as change in bacterial count after 24 hrs at pH 7.4. Conditions: NRS126, THP-1, 24 h. The class given is functional, organism-based. Put shortly: as §1
Assay [8] has as its system Staphylococcus aureus. The assay can be described thus: Antimicrobial activity against hospital-acquired vancomycin-intermediate Staphylococcus aureus NRS126 infected in human THP-1 cells assessed as bacterial count per mg of cell protein at high extracellular compound concentration after 24 hrs. The class given is functional. A digest of the protocol: as §3
The target of a further assay is T1, MecA (Staphylococcus aureus, UniProt Q7DHH4).
T1 sequence (Q7DHH4 whole entry): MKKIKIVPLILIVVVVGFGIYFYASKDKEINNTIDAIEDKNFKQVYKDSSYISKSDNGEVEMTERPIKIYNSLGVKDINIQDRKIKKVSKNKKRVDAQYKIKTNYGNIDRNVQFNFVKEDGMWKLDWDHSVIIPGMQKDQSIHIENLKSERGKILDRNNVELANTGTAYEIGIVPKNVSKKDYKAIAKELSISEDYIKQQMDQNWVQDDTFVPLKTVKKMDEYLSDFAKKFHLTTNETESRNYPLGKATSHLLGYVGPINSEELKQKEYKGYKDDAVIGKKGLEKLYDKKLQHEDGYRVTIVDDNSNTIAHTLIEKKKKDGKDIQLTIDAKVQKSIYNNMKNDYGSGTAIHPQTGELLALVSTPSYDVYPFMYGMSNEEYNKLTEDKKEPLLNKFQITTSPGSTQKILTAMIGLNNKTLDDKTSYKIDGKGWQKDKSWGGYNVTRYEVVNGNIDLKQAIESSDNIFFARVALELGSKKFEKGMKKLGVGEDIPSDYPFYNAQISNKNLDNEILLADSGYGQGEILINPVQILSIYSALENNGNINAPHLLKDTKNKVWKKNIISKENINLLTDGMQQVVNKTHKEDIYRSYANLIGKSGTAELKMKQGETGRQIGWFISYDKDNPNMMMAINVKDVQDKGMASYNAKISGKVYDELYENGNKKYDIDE
Nature of the assay: Binding affinity to Staphylococcus aureus ATCC […] PBP2a by Western blotting at pH 5.5 in presence of 100 uM Bocillin FL. Put shortly:
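Soluble truncated PBP 2a (ΔM1-Y23) was expressed in E. coli Rosetta 2(DE3) and purified. It was preincubated 25 min at 37°C with increasing cephalosporin concentrations, then 100 μM Bocillin FL was added for 25 min at 37°C at pH 5.5 or 7.4. Samples were run on SDS-PAGE and blotted with anti-bodipy antibody plus HRP secondary. Bands were detected by chemiluminescence and quantified by densitometry.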

Assay [9] has as its system Staphylococcus aureus. Nature of the assay: Antimicrobial activity against methicillin-resistant Staphylococcus aureus ATCC 33591 infected in human keratinocytes assessed as bacterial count per mg of cell protein at high extracellular compound concentration after 24 hrs. In kind it is functional. Put shortly:
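Primary human skin keratinocytes were grown in defined keratinocyte serum-free medium, infected with a postphagocytosis inoculum of 1.5 × 10⁶ to 3.0 × 10⁶ CFU/mg cell protein, then exposed 24 h to increasing extracellular antibiotic concentrations. Change in log10 CFU/mg protein from the inoculum was fitted to a Hill equation with slope 1. E0 and Emax were extrapolated to infinitely low and high concentrations, in total drug mg/liter.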

Assay [10] has as its system Staphylococcus aureus. The assay can be described thus: Antimicrobial activity against Panton-valentine leucocidin-positive community-acquired methicillin-resistant Staphylococcus aureus N4090440 infected in human THP-1 cells assessed as bacterial count per mg of cell protein at high extracellular compound concentration after 24 hrs at pH 5.5. In kind it is functional. Put shortly:
as §2

Assay [11] has as its system Staphylococcus aureus. The assay can be described thus: Antimicrobial activity against hospital-acquired vancomycin-resistant Staphylococcus aureus VRS1 infected in human THP-1 cells assessed as change in bacterial count after 24 hrs. In kind it is functional, cell-based. Conditions: VRS1, THP-1, 24 h. Put shortly:
as §1

For assay [12], the system named is Staphylococcus aureus. Nature of the assay: Antimicrobial activity against Panton-valentine leucocidin-positive community-acquired methicillin-resistant Staphylococcus aureus isolate MEH2225605 infected in human THP-1 cells assessed as change in bacterial count after 24 hrs at pH 5.5. The class given is functional, organism-based. Conditions: isolate MEH2225605, THP-1, 24 h. A digest of the protocol:
as §2

Assay [13] concerns Staphylococcus aureus. Nature of the assay: Antimicrobial activity against hospital-acquired vancomycin-intermediate Staphylococcus aureus NRS126 infected in human THP-1 cells assessed as change in bacterial count after 24 hrs. In kind it is functional, organism-based. The conditions noted are these: NRS126, THP-1, 24 h. A digest of the protocol:
as §1

Assay [14] has as its system Staphylococcus aureus. Nature of the assay: Antimicrobial activity against Panton-valentine leucocidin-positive community-acquired methicillin-resistant Staphylococcus aureus N4042228 infected in human THP-1 cells assessed as bacterial count per mg of cell protein at high extracellular compound concentration after 24 hrs at pH 5.5. In kind it is functional. A digest of the protocol: as §2

With `Nc1nc(/C(=N/O)C(=O)N[C@@H]2C(=O)N3C(C(=O)O)=C(/C=C4\CCN([C@@H]5CCNC5)C4=O)CS[C@H]23)ns1` [CEFTOBIPROLE], the EC50 in the assay with Staphylococcus aureus [1] was 0.73 µg/mL (≈ 1.37 µM); in the assay on Staphylococcus aureus [5] it was 1.23 µg/mL (≈ 2.3 µM); in the assay with Staphylococcus aureus [7], 0.28 ×MIC; in the assay with Staphylococcus aureus [11], 0.25 µg/mL (≈ 0.468 µM); with Staphylococcus aureus [12], 0.54 × MIC; in the assay with Staphylococcus aureus [13], 0.23 µg/mL (≈ 0.43 µM). The log10cfu in the assay on Staphylococcus aureus [2] is given as -1.02; in the assay with Staphylococcus aureus [3], -1.04; with Staphylococcus aureus [4], 2.68; in the assay on Staphylococcus aureus [6], 1.04; with Staphylococcus aureus [8], -1.21; with Staphylococcus aureus [9], -1.14. For the same molecule, the log10cfu in the assay with Staphylococcus aureus [10] and in the assay with Staphylococcus aureus [14] was -1.02 in each case. Moreover, the pIC50 at MecA is 5.72.
